Assay results collected from several papers.

O=C1[O][Pt]2([NH][C@@H]3CCCC[C@H]3[NH]2)[O]C1=O (relative stereo) — Tmax (cynomolgus monkey; plasma; oral; 10 mg/kg): 2 h
c1cc([C@H]2CC[C@]3(CC2)OO[C@]2(O3)C3CC4CC(C3)CC2C4)ccc1OCCN1CCOCC1 — AUC(0-inf) (human; plasma; oral; 400 mg; patients): 6450 ng·h/mL
CC(=C/C=C/C(C)=C/C(=O)O)/C=C1\CCCc2ccccc21 — AUC(0-inf) (human; plasma; oral; 5 mg; single dose, fasted, healthy volunteers): 193 ng·h/mL
C=C(C)[C@@H]1CC[C@]2(NCCN3CCS(=O)(=O)CC3)CC[C@]3(C)[C@H](CC[C@@H]4[C@@]5(C)CC=C(C6=CC[C@@](COc7ncccc7C#N)(C(=O)O)CC6)C(C)(C)[C@@H]5CC[C@]43C)[C@@H]12 — AUC(0-inf) (human; plasma; oral; 100 mg; fed): 43600 ng·h/mL
Cc1c(P(=S)(c2ccccc2)c2ccccc2)n2ccccc2[n+]1C/C=C/c1ccccc1 — tissue/plasma ratio (mouse; brain; intraperitoneal; 10 mg/kg): 0.33
COc1ccc(C[C@@H]2NC(=O)[C@H]([C@@H](C)O)NC(=O)[C@@H]3[C@@H]4CCN3C(=O)[C@@H]3Cc5cn(c6ccc(F)cc56)CCCCCCN(Cc5ccc(cc5)CCNC(=O)[C@]5(C)CCCN5C2=O)C(=O)CCC(=O)N[C@@H](C)C(=O)N[C@H](CNC(=O)CCCCC[N+](C)(C)C)C(=O)N[C@@H](Cc2cccc(c2)CNC(=O)CO4)C(=O)N3)cc1 — AUC(0-inf) (human; plasma; oral; 200 mg; single dose, healthy volunteers): 0.556 µM·h
N=c1c2c(-c3ccccc3)c(-c3ccccc3)n(Cc3ccccc3)c2ncn1[C@H]1CC[C@H](O)CC1 — Tmax (male cynomolgus monkey; plasma; oral; 1 mg/kg; single dose): ~15 h
N=C(N)NCCC[C@@H](NC(=O)[C@@H](N)Cc1ccccc1)C(=O)N[C@@H](Cc1ccccc1)C(=O)N[C@@H](CCCCN)C(N)=O — AUC(0-t) (human; plasma; subcutaneous; 5 mg; patients): 861 ng·h/mL
